Columns and labels:
Details in all cases: stereoisomer not certain
[1] = molecular target: OR2T2 (Homo sapiens) (UniProt Q6IF00)
How it was run: (§1)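 Each receptor–molecule pair is labelled responsive or non-responsive (inactive) according to whether the original authors judged the measured signal statistically different from baseline. The data were taken from the main text and supplementary material of published papers and checked for typos and inconsistencies. Assay methods differed by source, with transient luciferase assays in mammalian cell lines being common.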

[2] = tested on: OR2T2 L104F L262Q
How it was run: as §1

[3] = tested on: OR2T2 L104F
How it was run: as §1

[4] = tested on: OR2T2 Q313H
How it was run: as §1

[5] = molecular target: OR2T27 (Homo sapiens) (UniProt Q8NH04)
How it was run: as §1

[6] = molecular target: OR2T29 (Homo sapiens) (UniProt Q8NH02)
How it was run: as §1

[7] = molecular target: OR2T3 (Homo sapiens) (UniProt Q8NH03)
How it was run: as §1

[8] = tested on: OR2T3 L256F
How it was run: as §1

[9] = tested on: OR2T3 R298C
How it was run: as §1

[10] = tested on: OR2T3 Y109H
How it was run: as §1

Measured: odorant receptor agonist call

Chain of OR2T27 (Homo sapiens) (Q8NH04 whole entry): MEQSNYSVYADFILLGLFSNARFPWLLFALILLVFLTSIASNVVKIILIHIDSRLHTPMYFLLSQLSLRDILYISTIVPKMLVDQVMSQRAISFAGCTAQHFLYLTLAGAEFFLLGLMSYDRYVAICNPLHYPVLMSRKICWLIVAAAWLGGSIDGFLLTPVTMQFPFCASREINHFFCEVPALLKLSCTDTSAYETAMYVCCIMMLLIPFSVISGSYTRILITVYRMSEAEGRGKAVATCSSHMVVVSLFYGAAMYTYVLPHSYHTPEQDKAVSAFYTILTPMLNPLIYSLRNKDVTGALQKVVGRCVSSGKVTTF
Chain of OR2T3 (Homo sapiens) (Q8NH03 whole entry): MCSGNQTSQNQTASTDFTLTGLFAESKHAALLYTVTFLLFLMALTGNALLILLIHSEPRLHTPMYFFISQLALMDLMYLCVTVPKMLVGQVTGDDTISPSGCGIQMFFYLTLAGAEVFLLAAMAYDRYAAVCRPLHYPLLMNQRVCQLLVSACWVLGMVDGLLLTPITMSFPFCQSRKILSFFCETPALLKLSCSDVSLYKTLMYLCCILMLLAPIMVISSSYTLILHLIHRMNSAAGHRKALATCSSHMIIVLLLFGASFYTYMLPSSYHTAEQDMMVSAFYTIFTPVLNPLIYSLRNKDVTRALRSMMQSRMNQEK
Chain of OR2T29 (Homo sapiens) (Q8NH02 whole entry): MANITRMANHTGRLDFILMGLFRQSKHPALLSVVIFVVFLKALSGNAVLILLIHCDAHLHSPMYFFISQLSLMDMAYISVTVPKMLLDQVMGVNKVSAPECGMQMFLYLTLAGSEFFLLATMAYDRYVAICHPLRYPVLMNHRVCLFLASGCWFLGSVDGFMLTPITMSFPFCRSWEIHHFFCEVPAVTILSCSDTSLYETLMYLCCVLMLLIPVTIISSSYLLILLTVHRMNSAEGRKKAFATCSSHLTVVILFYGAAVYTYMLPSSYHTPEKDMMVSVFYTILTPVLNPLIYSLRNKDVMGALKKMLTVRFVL
Chain of OR2T2 (Homo sapiens) (Q6IF00 whole entry): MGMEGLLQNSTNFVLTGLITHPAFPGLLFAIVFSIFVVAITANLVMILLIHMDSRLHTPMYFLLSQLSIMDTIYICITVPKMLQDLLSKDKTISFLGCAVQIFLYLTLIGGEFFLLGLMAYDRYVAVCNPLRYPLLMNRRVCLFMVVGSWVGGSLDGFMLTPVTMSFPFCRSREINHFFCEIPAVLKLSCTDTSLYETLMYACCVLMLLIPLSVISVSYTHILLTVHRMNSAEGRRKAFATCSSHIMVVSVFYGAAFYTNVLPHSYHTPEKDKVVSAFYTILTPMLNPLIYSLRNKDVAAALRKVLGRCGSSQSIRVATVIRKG
Chain of OR2T2 Q313H (as listed by the source, stated change not applied): as the sequence (Q6IF00 whole entry) above, with Q313H counted along it
Chain of OR2T3 Y109H (as listed by the source, stated change not applied): as the sequence (Q8NH03 whole entry) above, with Y109H counted along it
Chain of OR2T3 R298C (as listed by the source, stated change not applied): as the sequence (Q8NH03 whole entry) above, with R298C counted along it
Chain of OR2T3 L256F (as listed by the source, stated change not applied): as the sequence (Q8NH03 whole entry) above, with L256F counted along it
Chain of OR2T2 L104F (as listed by the source, stated change not applied): as the sequence (Q6IF00 whole entry) above, with L104F counted along it

C=CCOC(=O)Cc1ccccc1
inactive: all assays above

Cc1c([N+](=O)[O-])c(C)c([N+](=O)[O-])c(C(C)(C)C)c1[N+](=O)[O-]
inactive: [1] | [5] | [6] | [7]
